One compound from ChEMBL document CHEMBL1649157, “Intracellular activity of antibiotics against Staphylococcus aureus in a mouse peritonitis model” (Antimicrob Agents Chemother, 2009) can be followed below.

Converted amounts (≈) assume the structure as drawn. The source made the active and inactive calls. No cut-off for these calls is given here. Where only a bound is given, the exact number is not on record here.

The test system of series [1] is Staphylococcus aureus. Put plainly: Antibacterial activity against Staphylococcus aureus E19977 infected in NMRI mouse assessed as log reduction in bacterial cfu in peritoneum at 200 mg/kg, sc administered as single dose 2 hrs after infection measured between 4 to 19 hrs. In kind it is functional. As to conditions: route subcutaneous. An outline of the steps: (§1)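 Female outbred NMRI mice (25 to 30 g) were infected i.p. with 0.5 ml of 10^7.7 CFU/ml S. aureus E19977 in 5% (wt/vol) mucin. The first dose was given 2 h after inoculation, either once or as three doses every 8 h, with four mice per group. Mice were euthanized 19 h after treatment onset and washed peritoneally with 2.0 ml saline. Total CFU were counted by duplicate spotting of 10-fold dilutions on 5% blood agar.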

Series [2] concerns Staphylococcus aureus. Put plainly: Antibacterial activity against Staphylococcus aureus E19977 infected in NMRI mouse assessed as log reduction in intracellular bacterial cfu in peritoneum at 200 mg/kg, sc administered as single dose 2 hrs after infection measured between 4 to 19 hrs. In kind it is functional, organism-based. Also noted: dose 200 mg/kg. Put shortly:
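NMRI mice were infected i.p. and given one or three doses (every 8 h), starting 2 h post-inoculation, at 200 mg/kg or 60 mg/kg, four mice per group. Peritoneal washes were sampled over 19 h of treatment. Total, extracellular and intracellular CFU/ml (lysostaphin separation) were compared with the pretreatment level; mean ± range, n = 2. Untreated controls were sampled only at 6 h of infection.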

The test system of series [3] is Staphylococcus aureus. Put plainly: Antibacterial activity against Staphylococcus aureus E19977 infected in NMRI mouse assessed as log reduction in bacterial cfu in peritoneum at 60 mg/kg, sc administered as single dose 2 hrs after infection measured within 4 hrs. In kind it is functional. As to conditions: route subcutaneous. An outline of the steps: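 Female NMRI mice were infected i.p. with S. aureus E19977 (10^7.7 CFU/ml, 0.5 ml, 5% mucin). They were treated 2 h post-inoculation with a single 60 mg/kg dose and sampled after 4 h of treatment. Peritoneal-wash CFU were plated on blood agar. Δlog10 CFU/ml was calculated against vehicle-treated controls with the same infection duration.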

Series [4] relates to Staphylococcus aureus. The series can be described thus: Bactericidal activity against Staphylococcus aureus E19977 assessed as log reduction in cfu at 2 mg/liter after 12 hrs by time-kill study. The format is functional. Put shortly:
(§2)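 Clinical bacteremia isolate (penicillin-resistant, methicillin-susceptible). Exponential-phase bacteria were placed in an in vitro kinetic model that simulates drug elimination without changing the inoculum. The starting drug level matched the human free peak serum concentration after a single dose, with simulated human elimination half-life. Samples were taken at 0, 2, 4, 6, 8, 12 and 24 h, with growth controls in each run.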

Series [5] deals with Staphylococcus aureus. Put plainly: Bactericidal activity against Staphylococcus aureus E19977 assessed as log reduction in cfu at 2 mg/liter upto 24 hrs by time-kill study. The format is functional. An outline of the steps:
as §2

The subject of series [6] is Staphylococcus aureus. Put plainly: Bactericidal activity against Staphylococcus aureus E19977 assessed as log reduction in cfu at 1.5 mg/liter upto 24 hrs by time-kill study. In kind it is functional. An outline of the steps: as §2
In series [7] the test system is Staphylococcus aureus. The series can be described thus: Bactericidal activity against Staphylococcus aureus E19977 assessed as log reduction in cfu at 20 mg/liter upto 24 hrs by time-kill study. In kind it is functional. An outline of the steps: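 In vitro kinetic model: exponential-phase bacteria at a final 10^6.3 CFU/ml were exposed to a starting concentration set to the human free peak level. Elimination followed the simulated human half-life. Samples were taken at 0, 2, 4, 6, 8, 12 and 24 h and counted on 5% blood agar (detection limit 25 CFU/ml). Growth controls were included; n = 2.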

The test system of series [8] is Staphylococcus aureus. The series can be described thus: Bactericidal activity against Staphylococcus aureus E19977 assessed as log reduction in cfu at 9 mg/liter after 24 hrs by time-kill study. In kind it is functional, organism-based. Put shortly:
(§3)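 In vitro kinetic model simulating antibiotic elimination without inoculum change. Exponential-phase E19977 was added at a final 10^6.3 CFU/ml. Starting drug concentration matched the human free peak, with the human half-life simulated. Samples were plated on 5% blood agar at 0, 2, 4, 6, 8, 12 and 24 h, with growth controls in each run. Results are shown as mean and range, n = 2.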

The test system of series [9] is Staphylococcus aureus. The series can be described thus: Bactericidal activity against Staphylococcus aureus E19977 assessed as log reduction in cfu at 2 mg/liter after 24 hrs by time-kill study. The format is functional, organism-based. Put shortly: as §3
Series [10] relates to Staphylococcus aureus. Put plainly: Bactericidal activity against Staphylococcus aureus E19977 assessed as log reduction in cfu at 1.5 mg/liter after 24 hrs by time-kill study. The format is functional, organism-based. Put shortly: as §3
Series [11] deals with Staphylococcus aureus. The series can be described thus: Bactericidal activity against Staphylococcus aureus E19977 assessed as log reduction in cfu at 20 mg/liter after 24 hrs by time-kill study. The format is functional, organism-based. An outline of the steps: as §3
In series [12] the test system is Staphylococcus aureus. The series can be described thus: Bactericidal activity against Staphylococcus aureus E19977 assessed as log reduction in cfu at 0.5 mg/liter after 24 hrs by time-kill study. In kind it is functional, organism-based. Put shortly: as §3
Series [13] deals with Staphylococcus aureus. Put plainly: Antibacterial activity against Staphylococcus aureus E19977 infected in NMRI mouse assessed as log reduction in bacterial cfu in peritoneum at 200 mg/kg, sc administered 2 hrs after infection measured after 4 hrs. In kind it is functional, organism-based. Details: dose 200 mg/kg. An outline of the steps:
(§4)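 Dose–response in i.p.-infected NMRI mice (mucin adjuvant). Single doses of 200, 60, 30, 20 or 10 mg/kg were given 2 h after inoculation, with 4–16 mice per group. Peritoneal wash was sampled 4 h later and split by lysostaphin/centrifugation into total, extra- and intracellular counts, then expressed as Δlog10 CFU/ml against log dose. Vehicle controls were plotted as 0.3 mg/kg. Hill fit (variable slope); static dose interpolated.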

The test system of series [14] is Staphylococcus aureus. The series can be described thus: Antibacterial activity against Staphylococcus aureus E19977 infected in NMRI mouse assessed as log reduction in extracellular bacterial cfu in peritoneum at 200 mg/kg, sc administered 2 hrs after infection measured after 4 hrs. Also noted: dose 200 mg/kg. In kind it is functional, organism-based. Put shortly:
as §4

The test system of series [15] is Staphylococcus aureus. The series can be described thus: Antibacterial activity against Staphylococcus aureus E19977 infected in NMRI mouse assessed as log reduction in bacterial cfu in peritoneum at 60 mg/kg, sc administered as single dose 1 hr after infection measured after 4 hrs. In kind it is functional, organism-based. Details: dose 60 mg/kg. An outline of the steps: (§5)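 NMRI mice were infected i.p. with S. aureus E19977 in 5% mucin. A single dose (60 mg/kg or 10 mg/kg) was given 1, 2 or 3 h after inoculation, four mice per group. Peritoneal wash was sampled after 4 h of treatment and separated into total, extracellular and intracellular counts by lysostaphin/centrifugation. Δlog10 CFU/ml was calculated against vehicle-treated mice infected for the same time (5, 6 or 7 h).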

Series [16] deals with Staphylococcus aureus. Put plainly: Antibacterial activity against Staphylococcus aureus E19977 infected in NMRI mouse assessed as log reduction in intracellular bacterial cfu in peritoneum at 60 mg/kg, sc administered as single dose 2 hrs after infection measured after 4 hrs. Also noted: dose 60 mg/kg. The format is functional, organism-based. Put shortly: as §5
The subject of series [17] is Staphylococcus aureus. Put plainly: Antibacterial activity against Staphylococcus aureus E19977 infected in NMRI mouse assessed as log reduction in intracellular bacterial cfu in peritoneum at 60 mg/kg, sc administered as single dose 3 hrs after infection measured after 4 hrs. In kind it is functional, organism-based. Details: dose 60 mg/kg. An outline of the steps: as §5

Series [18] relates to Staphylococcus aureus. Put plainly: Antibacterial activity against Staphylococcus aureus E19977 infected in NMRI mouse assessed as log reduction in bacterial cfu in peritoneum at 200 mg/kg, sc administered 2 hrs after infection evry 8 hrs as three-dose regimen measured after 19 hrs. As to conditions: route subcutaneous. In kind it is functional. Put shortly:
as §1

Series [19] relates to Staphylococcus aureus. Put plainly: Antibacterial activity against Staphylococcus aureus E19977 infected in NMRI mouse assessed as log reduction in extracellular bacterial cfu in peritoneum at 200 mg/kg, sc administered 2 hrs after infection evry 8 hrs as three-dose regimen measured after 19 hrs. The format is functional. Particulars: route subcutaneous.
The test system of series [20] is Staphylococcus aureus. Put plainly: Antibacterial activity against Staphylococcus aureus E19977 by Etest. In kind it is functional.
Series [21] is described as follows: Cmax in human at 1000 mg, po. In kind it is ADME, organism-based. Details: dose 1000 mg, route oral. As to conditions: in vivo.
Series [22] has as its system Serum. The series can be described thus: Protein binding in human serum at 1000 mg, po. In kind it is ADME, organism-based. As to conditions: in vivo.

Take `Cc1onc(-c2c(Cl)cccc2Cl)c1C(=O)N[C@@H]1C(=O)N2[C@@H]1SC(C)(C)[C@@H]2C(=O)O` [DICLOXACILLIN]: the FC in series [1] is given as below 1; in series [3], below 1; in series [4] it was 2; in [5], 2; in series [6] it was 2; in series [7] it was above 2. Further, the FC in [18] and in series [19] was 2 each time. In addition, the result in [2], in [8], in series [9], in series [10], in series [11] and in series [12] was inactive. Besides, the outcome in series [17] was inactive. The result in series [13], in series [14], in series [15] and in [16] was Active. In series [20], this compound registered a minimum inhibitory concentration (MIC) of 0.5 µg/mL (≈ 1.06 µM). This compound showed a Cmax in series [21] of 30000 ng/mL. Moreover, the Activity in series [22] stood at 95%.

A word on the MIC: it is the lowest concentration found to suppress growth. Higher therefore signals weaker potency. One may read the Cmax as the peak of the concentration-time curve.
